This is a sample that favours compounds with a hit; in the whole collection about 1.6% have one here.
CSN inh: inhibitors of human CSN-mediated cullin deneddylation; Q92905; Purified CSN, SCF-Nedd8-OG deneddylation, fluorescence polarization; inhibition, % at 12.5 µM; 0.38% of 360,000 active;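 active = pattern-corrected inhibition above about 35%, with an unprinted fluorescence ratio check between 0.5 and 1.5, limit read from the data, passing the limit was not always enough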;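 also: 0% = enzyme with substrate and 100% = substrate without enzyme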
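Detection – fluorescence polarization · System – HEK293T-derived human Csn5 enzyme · Controls – substrate-only high control, full reaction low control · Timing – 90 min, room temperature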
Rpn11 block: inhibitors of human proteasome Rpn11; O00487; human 26S proteasome, Ub4-pepOG fluorescence polarization; 20S core pre-blocked with epoxomicin; calls only at 20 µM; 0.59% of 360,000 active; AID 588493;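 active = inhibition at 20 µM, scaled to each plate's controls, above about 33%, limit read from the data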
Target sequence (O00487 whole entry, looked up): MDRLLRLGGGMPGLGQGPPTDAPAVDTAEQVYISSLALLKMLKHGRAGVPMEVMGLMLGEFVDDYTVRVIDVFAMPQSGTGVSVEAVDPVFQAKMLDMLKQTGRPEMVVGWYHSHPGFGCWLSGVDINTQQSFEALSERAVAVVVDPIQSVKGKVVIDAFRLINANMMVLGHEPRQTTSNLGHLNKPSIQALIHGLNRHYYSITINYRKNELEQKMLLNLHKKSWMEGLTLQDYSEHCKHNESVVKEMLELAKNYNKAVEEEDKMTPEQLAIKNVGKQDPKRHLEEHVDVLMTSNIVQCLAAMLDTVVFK
PKA-R1A act: activates the PKA-R1A holoenzyme complex. AID 504707. PKA-R1A dissociation, Cy5-IP20 fluorescence polarization; scaled: DMSO 0%, 113 µM cGMP 100%. 0.083% of 340,000 active. P00514+P68181. activation, % at 11.4 µM;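 active = percent activation above the mean of all tested compounds plus 3 SD, cut at about 19% in these data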;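 also: higher means more PKAc released from R1A so a rise in polarization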
TPT1 inhibitor: blocks Candida albicans tRNA 2'-phosphotransferase; recombinant caTPT1, FP RNA substrate dephosphorylation; inhibition, % at 5 µM; 0.81% of 300,000 active; AID 1962;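 active = inhibition above the mean of all tested compounds plus 3 SD, set per screening campaign, cut at about 24% in these data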;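 also: plate controls were DMSO alone for no effect and ferristatin control at 100 nM for full effect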
PKA-R2B act: activators of human PKA-R2B complex; P22694+P31323; activation, % at 11.4 µM; PKA-R2B holoenzyme dissociation, Cy5-IP20 fluorescence polarization; R2B truncated from residue 108, S112A mutant; 0% DMSO only, 100% 113 µM cGMP; 0.079% of 340,000 active;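 active = activation above a cutoff set at the mean over all compounds plus 3 SD, cut at about 18% in these data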;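 also: higher means more holoenzyme dissociation and a rise in polarization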
HNF4A DNA FP: change in binding of human HNF4 alpha to DNA | activity change, % at 10 µM | 0.3% of 360,000 active | HNF4a-FITC DNA binding, fluorescence polarization, 1 h | P41235; in the data active = activity change above about 30%, passing the limit was not always enough
Rpn11 confirm: confirmation of human proteasome Rpn11 inhibitors; shares compounds with Rpn11 block; purified human 26S proteasome, Ub4-pepOG fluorescence polarization; proteasome pretreated with epoxomicin; inhibition, % at 20 µM; 29% of 1,900 active; AID 602318
MMP-2 inh: MMP-2 (human) inhibition counter-screen; shares compounds with Rpn11 block; recombinant MMP-2, FRET peptide cleavage fluorescence; inhibition, % at 20 µM; 4% of 1,900 active; AID 602330;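 also: human MMP-2 activated beforehand with APMA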
Thrombin inh: blocks bovine thrombin, flagging nonselective RPN11 hits. inhibition, % at 20 µM. AID 602333. shares compounds with Rpn11 block. 13% of 1,900 active. bovine thrombin cleavage of Ub4-pepOG, fluorescence polarization;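 active = mean inhibition at least 40% at 20 µM, or signal 3 deviations below plate average, so some actives read negative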;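 also: plate controls were thrombin with DMSO for no effect and buffer wells lacking thrombin for full effect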
An asterisk follows results filed as active; i = inactive; · = no result given; + = active, no number. Rule as the data show it, unless noted: active = inhibition above about 40%; inactive = the rest.

SMILES | CSN inh | Rpn11 block | PKA-R1A act | TPT1 inhibitor | PKA-R2B act | HNF4A DNA FP | Rpn11 confirm | MMP-2 inh | Thrombin inh
O=C(NN1CCN(Cc2ccccc2)CC1)c1ccc(Cl)cc1 | 2 | i | -1 | 1 | 3 | 5 | · | · | ·
COc1ccc(-n2nc3c(N4CCC(C(=O)NCc5cccc(C)c5)CC4)nnc(C)c3c2C)cc1 | 18 | + | -15 | 21 | -3 | 10 | 55* | -22 | 22
O=C(NN=C1c2ccccc2-c2ccccc21)c1ccccn1 | -3 | + | -9 | 0 | 7 | 1 | 60* | -28 | -14
O=C(CCNS(=O)(=O)c1cccs1)NCc1cccs1 | -6 | + | -4 | -1 | -5 | -2 | 1 | -8 | -5
CC(C)S(=O)(=O)C1=NSC2=NC(=O)/C(=C\c3ccc(-c4cccc(C(=O)O)c4)o3)C(=N)N21 | 15 | + | 6 | · | -10 | 24 | 30 | 0 | 21
CC1(c2ccc(OC(F)F)cc2)NC(=O)N(CC(=O)N2c3ccccc3NC(=O)C2(C)C)C1=O (stereo unspecified) | 8 | i | -4 | · | -4 | 3 | · | · | ·
CCN(CC(=O)Nc1cc(Cl)ccc1C)C(=O)c1ccc(=O)n(Cc2ccccc2)n1 | 3 | i | 1 | -4 | 0 | -2 | · | · | ·
Cc1nnc(SCC(=O)NC(=O)NCCC(C)C)s1 | -14 | i | · | -5 | · | 2 | · | · | ·
C#CCOCCOCCOCCNc1nc(N2CCN(C(=O)CCCCCCCCCCNC(=O)[C@@H](CCSC)n3cc(CCO)nn3)CC2)nc(N2CCN(C(=O)CCCCCCCCCCNC(=O)[C@H](CCSC)n3cc(CCO)nn3)CC2)n1 | -4 | i | 0 | -1 | 4 | 1 | · | · | ·
CCCN(C(=O)c1ccccc1Cc1ccccc1)C1CCS(=O)(=O)C1 (stereo unspecified) | -3 | i | -2 | 1 | -5 | 3 | · | · | ·
O=c1nc(Nc2ccc(Br)cc2)sc2ccc([N+](=O)[O-])cc12 | 46* | + | 0 | -1 | 2 | -5 | -5 | -1 | -9
CCOC(=O)c1sc(NN=C(C(=O)OC)C(=O)OC)c(C(=O)OCC)c1C | -10 | + | -5 | 7 | 8 | 25 | 11 | 34 | 4
Cc1cc(C)cc(-n2cccc2/C=C2/C(=N)N3C(=NC2=O)SN=C3S(C)(=O)=O)c1 | 20 | + | 1 | 13 | 6 | 13 | 53* | -7 | -25
Cc1ccc2c(c1)sc(C)[n+]2CCCS(=O)(=O)[O-] | 5 | i | -8 | -1 | -11 | 2 | · | · | ·
CCCCn1c(NC(=O)CC)c(C#N)c2nc3ccccc3nc21 | 0 | + | 2 | 3 | -2 | 0 | 38 | -19 | -17
CC(=O)c1c(C)oc2ccc(NS(=O)(=O)c3ccc(C)cc3)cc12 | 1 | i | -3 | 1 | 1 | -4 | · | · | ·
Oc1nc(Nc2ccc(Cl)cc2Cl)sc1/C=C1\C=Nc2ccccc21 | 9 | + | -4 | 11 | -2 | 12 | 60* | 22 | 45*
CN1CCC[C@H]1CCNc1ccc2c(=O)c3ccccc3n(C)c2c1 | 5 | + | -8 | · | -9 | 6 | -9 | 6 | -25
CCNC(=O)N1CCN(CCCC(c2ccc(F)cc2)c2ccc(F)cc2)CC1 | 1 | i | -1 | -7 | 0 | -3 | · | · | ·
Cc1ccc(Cn2ncc3c(N4CCN(c5ccc(C)cc5)CC4)ncnc32)cc1 | -1 | + | 2 | -1 | -6 | -32 | -3 | 11 | 4
Cc1ccc2c(c1)S/C(=C\c1cccc[n+]1C)N2CCO | 0 | i | 7 | -1 | 6 | 6 | · | · | ·
Cc1c2ccccc2cc[n+]1CCCS(=O)(=O)[O-] | 2 | i | -2 | -2 | 0 | -5 | · | · | ·

From PubChem
